The source made the active and inactive calls. The rule behind the calls is not given here.
Legend:
[1] = molecular target: T1, Peroxisome proliferator-activated receptor delta (Homo sapiens, UniProt Q03181); test: (§1) Activity at PPARbeta/delta by luciferase reporter gene transactivation assay in COS7 cells; assay type: functional, cell-based, COS-7
T1 sequence (Q03181 whole entry): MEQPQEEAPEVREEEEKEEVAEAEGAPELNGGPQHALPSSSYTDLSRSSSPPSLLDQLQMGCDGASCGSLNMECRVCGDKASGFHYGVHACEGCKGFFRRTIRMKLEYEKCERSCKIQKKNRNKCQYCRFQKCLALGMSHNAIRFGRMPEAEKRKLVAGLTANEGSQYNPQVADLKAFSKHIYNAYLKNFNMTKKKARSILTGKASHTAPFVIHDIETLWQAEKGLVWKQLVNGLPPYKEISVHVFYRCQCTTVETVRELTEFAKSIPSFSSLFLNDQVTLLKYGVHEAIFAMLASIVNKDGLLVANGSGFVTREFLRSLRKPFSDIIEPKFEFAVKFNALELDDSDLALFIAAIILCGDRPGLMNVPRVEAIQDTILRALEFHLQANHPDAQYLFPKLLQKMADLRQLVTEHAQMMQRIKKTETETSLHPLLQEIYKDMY

[2] = molecular target: T2, Peroxisome proliferator-activated receptor alpha (Homo sapiens) (UniProt Q07869); test: (§2) Activity at PPARalpha by luciferase reporter gene transactivation assay in COS7 cells; assay type: functional, cell-based; conditions: COS-7
T2 sequence (whole entry): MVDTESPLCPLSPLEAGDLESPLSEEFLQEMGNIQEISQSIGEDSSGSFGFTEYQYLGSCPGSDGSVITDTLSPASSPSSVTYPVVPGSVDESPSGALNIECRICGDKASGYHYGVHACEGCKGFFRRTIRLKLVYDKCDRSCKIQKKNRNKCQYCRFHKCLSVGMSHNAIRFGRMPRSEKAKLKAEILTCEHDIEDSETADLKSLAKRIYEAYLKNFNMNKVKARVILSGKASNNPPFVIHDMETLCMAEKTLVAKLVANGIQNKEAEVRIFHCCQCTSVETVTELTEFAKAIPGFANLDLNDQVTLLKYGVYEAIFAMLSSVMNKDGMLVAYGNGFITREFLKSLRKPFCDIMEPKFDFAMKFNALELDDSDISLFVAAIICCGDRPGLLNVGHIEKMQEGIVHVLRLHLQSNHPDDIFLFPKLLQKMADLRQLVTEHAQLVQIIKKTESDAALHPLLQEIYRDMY

[3] = molecular target: T3, Peroxisome proliferator-activated receptor alpha (Homo sapiens, UniProt Q07869); test: as §2; assay type: functional, cell-based, COS-7
T3 sequence (Q07869 whole entry): T2 sequence (whole entry)

[4] = molecular target: T4, Peroxisome proliferator-activated receptor gamma (Homo sapiens, UniProt P37231); test: Activity at PPARgamma by luciferase reporter gene transactivation assay in COS7 cells; assay type: functional, cell-based, COS-7
T4 sequence (P37231 whole entry): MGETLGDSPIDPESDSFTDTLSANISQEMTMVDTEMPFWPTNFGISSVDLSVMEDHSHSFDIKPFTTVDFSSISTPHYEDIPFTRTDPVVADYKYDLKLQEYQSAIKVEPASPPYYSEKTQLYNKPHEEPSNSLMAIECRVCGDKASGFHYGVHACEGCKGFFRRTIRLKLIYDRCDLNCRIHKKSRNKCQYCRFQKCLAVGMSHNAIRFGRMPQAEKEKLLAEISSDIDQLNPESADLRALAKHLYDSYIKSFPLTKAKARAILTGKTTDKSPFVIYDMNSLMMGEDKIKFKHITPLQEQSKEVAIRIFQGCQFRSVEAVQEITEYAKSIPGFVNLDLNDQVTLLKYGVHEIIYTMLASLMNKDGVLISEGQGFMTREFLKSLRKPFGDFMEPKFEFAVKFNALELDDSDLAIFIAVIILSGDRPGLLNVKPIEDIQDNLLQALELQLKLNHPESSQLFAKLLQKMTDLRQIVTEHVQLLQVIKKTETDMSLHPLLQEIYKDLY

[5] = molecular target: T2, Peroxisome proliferator-activated receptor alpha (Homo sapiens); test: Activity at PPARalpha by luciferase reporter gene transactivation assay in COS7 cells relative to WY-14643 at 10 uM; assay type: functional, cell-based; conditions: COS-7
Summary of the method: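 Cos-7 cells were transiently transfected, using PEI in OptiMEM for 3 h at 37 °C, with the pG5-TK-pGL3 luciferase reporter, pGAL4hPPARa (Gal4 DBD–human PPARα LBD) and pCMV-β-galactosidase. Cells were reseeded in 96-well plates and treated for 16 h in DMEM with 0.2% FCS at 10 µM–10 nM. Luciferase was normalized to β-galactosidase, and maximal activity was expressed versus the WY14.643 positive control. Experiments were run at least three times.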

[6] = species on record: Homo sapiens; test: Selectivity for human PPARdelta over human PPARalpha
Summary of the method: (§3)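 The selectivity ratio is taken from EC50 values measured in Cos-7 cells transiently transfected with the pG5-TK-pGL3 luciferase reporter plus Gal4 DBD–human PPARβ/δ, PPARα or PPARγ LBD chimeras and β-galactosidase control. Cells were treated for 16 h in 0.2% FCS DMEM at 10 µM–10 nM. EC50s were fitted from β-gal-normalized luciferase and are means of three experiments.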

[7] = molecular target: PPAR delta/gamma (Homo sapiens) (UniProt P37231+Q03181); test: Selectivity for human PPARdelta over human PPARgamma; assay type: protein assay; summary of the method: as §3
[8] = molecular target: T5, Peroxisome proliferator-activated receptor delta (Homo sapiens) (UniProt Q03181); test: as §1; assay type: functional, cell-based; conditions: COS-7
T5 sequence (whole entry): T1 sequence (Q03181 whole entry)

SMILES	EC50 [1] [nM]	Activity [2]	EC50 [3] [nM]	EC50 [4] [nM]	Activity [5] [%]	Selectivity ratio [6]	Selectivity ratio [7]	Activity [8]
CCCc1ccccc1OCCCOc1ccc(OCC(=O)OC)cc1	1050	inactive	–	–	–	–	–	–
CCCc1c(OCCCOc2ccc(OCC(=O)OC)cc2)cnc(C(C)=O)c1O	82	–	8390	757	64	–	–	–
CCCc1cc(C(F)(F)F)ncc1OCCCOc1ccc(OCC(=O)O)c(C)c1	15	–	1330	1580	136	> 100	–	–
CCCc1c(OCCCOc2ccc(OCC(=O)O)cc2)ccc(C(C)=O)c1O	125	–	977	1820	–	8	15	–
Cc1cc(SCc2sc(-c3ccc(C(F)(F)F)cc3)nc2C)ccc1OCC(=O)O	–	–	–	–	452	–	–	–
CC(=O)c1ccc(OCCCOc2ccc(OCC(=O)O)cc2)cc1	–	inactive	–	–	–	–	–	inactive
CC(=O)c1ccc(OCCCOc2ccc(OCC(=O)O)cc2)cc1O	10000	inactive	–	–	–	–	–	–
CCCc1c(OCCCOc2ccc(OCC(=O)OC)cc2)ccc(C(C)=O)c1O	457	–	1070	288	32	–	–	–
CCCc1cc(C(F)(F)F)ccc1OCCCOc1ccc(OCC(=O)OC)cc1	98	–	1400	1190	49	–	–	–
CCCc1cc(C(F)(F)F)ccc1OCCCOc1ccc(OCC(=O)OC)c(C)c1	16	–	1010	1260	85	–	–	–
COC(=O)COc1ccc(OCCCOc2cccc(O)c2)cc1	–	inactive	–	–	–	–	–	inactive
CCCc1cc(C(F)(F)F)ccc1OCCCOc1ccc(OCC(=O)O)c(C)c1	7	–	103	153	40	–	–	–
